The source of these data is ChEMBL document CHEMBL4196194, “De Novo Design of α-Helical Lipopeptides Targeting Viral Fusion Proteins: A Promising Strategy for Relatively Broad-Spectrum Antiviral Drug Discovery” (J Med Chem, 2018).

In general, solubility refers to the concentration that dissolves in the medium under given conditions. The term half-life denotes the time needed for the level to fall by half in the phase considered. Lower therefore signals rapid decline. As a reminder, the CC50 is the concentration that lowers cell viability or growth by half.

Data set [1] can be described thus: Solubility in pure water at 2 mg by HPLC-UV method. It counts as physicochemical.
The test system of data set [2] is Influenza A virus. Description: Antiviral activity against influenza A virus assessed as inhibition of viral replicon activity up to 100 uM incubated for 30 hrs by firefly luciferase reporter gene assay. It counts as functional, organism-based. An outline of the steps:
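HEK293T cells (2.5 × 10^4/well) transfected with plasmids for NP, PB1, PB2, PA plus p0LN-S-Luc firefly and pRL-SV40 Renilla reporters; serially diluted compound added 6 h post-transfection, luciferase read after 30 h by Dual-Glo. Activity = firefly/Renilla ratio; % inhibition normalized to positive and negative controls, curve-fitted; three independent measurements.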

For data set [3], the system named is Middle East respiratory syndrome-related coronavirus. Description: Binding affinity to MERS-CoV spike protein synthetic peptide HR1P assessed as melting temperature at 10 uM at pH 7.4 by CD spectroscopy. An outline of the steps: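 Thermal unfolding by CD at 222 nm, 10–90 °C at 2 °C/min. Samples held 10 μM peptide: for HR1P in 10 mM phosphate pH 7.4; for N66 in 10 mM sodium acetate with 10 mM sodium phosphate and 150 mM NaCl, pH 5.0.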

Data set [4] is described as follows: Half life in Sprague-Dawley rat at 5 mg/kg, iv administered as single dose by LC-MS/MS analysis. It counts as ADME, organism-based. Particulars: in vivo.
The subject of data set [5] is Influenza A virus. The data set is described as follows: Inhibition of influenza A virus infected in MDCK cells assessed as inhibition of viral load treated with compound at 2 to 5 hrs post-infection by RT-qPCR method based time of addition assay. The data set is classed as functional, organism-based. An outline of the steps: (§1)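 MDCK cells (2.0 × 10^5/well) washed with PBS, virus adsorbed (MOI 0.05) 60 min at 4 °C, washed, then compound present only during 0–10, 0–2, 2–5, 5–8 or 8–10 h postinfection; cultured in fresh medium to 10 h, total RNA extracted, viral load by absolute one-step RT-qPCR; triplicate, versus PBS control.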
Background: Real-time PCR tracks product formation cycle by cycle.

Data set [6] relates to Influenza A virus. Particulars: Hong Kong/8/1968(H3N2), 0.1 to 1000 uM.
In data set [7] the test system is Influenza A virus. The data set is described as follows: Inhibition of influenza A virus infected in MDCK cells assessed as inhibition of viral load treated with compound at 0 to 10 hrs post-infection by RT-qPCR method based time of addition assay. It counts as functional. An outline of the steps: as §1
For data set [8], the system named is Middle East respiratory syndrome-related coronavirus. The data set is described as follows: Antiviral activity against MERS-CoV pseudovirus infected in human HuH7 cells treated with 30 mins pre-treated pseudovirus/compopund mixture and measured after 48 hrs by luciferase reporter assay. It counts as functional, organism-based. An outline of the steps:
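Serially diluted peptide premixed with MERS-CoV pseudovirus 30 min at 37 °C, then added to Huh-7 cells; medium replaced at 12 h postinfection and cells cultured a further 48 h at 37 °C before luciferase read-out.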
Background: A reporter such as luciferase makes a cellular process visible.

The nature of data set [9]: Cytotoxicity in human HuH7 cells assessed as reduction in cell viability incubated for 48 hrs by CCK8 assay. The data set is classed as cell-based, Huh-7. An outline of the steps:
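Huh-7 cells (1 × 10^5 cells/mL suspension seeded) grown 12 h at 37 °C, 5% CO2, then serially diluted peptide added for 48 h; untreated blank and Triton X-100 controls. CCK-8 added for 2 h, absorbance at 450 nm.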

In brackets after ≈: the same amount, converted by molar mass. Activity calls are given as the source filed them. Where a SMILES comes first, the peptide text is derived from it. [ ]: non-standard residue; d: D form. The star is where a group is joined. Palmitoyl = CCCCCCCCCCCCCCCC(=O)*; βAla = NCCC(=O)O A value given as a limit tells only on which side of the number the result lay.

For the compound `CCCCCCCCCCCCCCCC(=O)NCCCC[C@H](NC(=O)CCNC(=O)[C@H](CCCCN)NC(=O)[C@H](CCCCN)NC(=O)[C@H](CCC(N)=O)NC(=O)[C@@H](NC(=O)[C@H](CCC(=O)O)NC(=O)[C@H](CCC(=O)O)NC(=O)[C@@H](NC(=O)[C@H](CCCCN)NC(=O)[C@H](CCCCN)NC(=O)[C@H](CCC(N)=O)NC(=O)[C@@H](NC(=O)[C@H](CCC(=O)O)NC(=O)[C@H](CCC(=O)O)NC(=O)[C@@H](NC(=O)[C@H](CCCCN)NC(=O)[C@H](CCCCN)NC(=O)[C@H](CCC(N)=O)NC(=O)[C@@H](NC(=O)[C@H](CCC(=O)O)NC(=O)[C@H](CCC(=O)O)NC(=O)[C@@H](NC(=O)[C@H](CCCCN)NC(=O)[C@H](CCCCN)NC(=O)[C@H](CCC(N)=O)NC(=O)[C@@H](NC(=O)[C@H](CCC(=O)O)NC(=O)[C@H](CCC(=O)O)NC(=O)[C@@H](NC(=O)[C@H](CCCCN)NC(=O)[C@H](CCCCN)NC(=O)[C@H](CCC(N)=O)NC(=O)[C@@H](NC(=O)[C@H](CCC(=O)O)NC(=O)[C@H](CCC(=O)O)NC(=O)[C@@H](NC(C)=O)[C@@H](C)CC)[C@@H](C)CC)[C@@H](C)CC)[C@@H](C)CC)[C@@H](C)CC)[C@@H](C)CC)[C@@H](C)CC)[C@@H](C)CC)[C@@H](C)CC)[C@@H](C)CC)C(N)=O` (Ac-IEEIQKKIEEIQKKIEEIQKKIEEIQKKIEEIQKK[βAla]K(Palmitoyl)-NH2), the solubility in data set [1] came out at 8870 µg/mL (≈ 1830 µM). In addition, the inhibition entry in the data set with Influenza A virus [2], in the data set with Influenza A virus [5] and in the data set with Influenza A virus [6] was “inactive” throughout. Also, in data set [3], the Tm was over 90 °C. Moreover, in data set [4], the half-life is 6.6 h. Also, the “inhibition (INH)” value with Influenza A virus [7] is reported as 60%. In [8], the result was Active. Besides, the CC50 at 48 h in data set [9] was over 100 µM.
